Assay results: ChEMBL document CHEMBL4619820, “Development of Novel AKR1C3 Inhibitors as New Potential Treatment for Castration-Resistant Prostate Cancer” (J Med Chem, 2020)
Calls of active or inactive are those of the source. The calls are words filed in the database; no cut-off is given here.

Assays:
[1] = system: LNCaP; assay: Inhibition of pregnenolone-induced cell proliferation of human LNCAP cells at 10 to 20 uM incubated for 72 hrs by alamar blue assay; assay type: functional, cell-based
Outline: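 LNCaP and androgen-low-sensitive LNCaP-E9 cells pretreated 2 h with inhibitor, then 72 h with 20 nM pregnenolone; viable cells expressed as percent of untreated LNCaP control.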

[2] = target: T1, Aldo-keto reductase family 1 member C3 (Homo sapiens) (UniProt P42330); assay: Inhibition of AKR1C3 in human 22Rv1 cells assessed as potentiation of abiraterone-induced apoptosis by measuring reduction in BCl2 level at 10 uM pre-incubated for 2 hrs before addition of pregnenolone for 24 hrs by Western blot analysis; assay type: cell-based; conditions: CWR22R
T1 sequence (whole entry): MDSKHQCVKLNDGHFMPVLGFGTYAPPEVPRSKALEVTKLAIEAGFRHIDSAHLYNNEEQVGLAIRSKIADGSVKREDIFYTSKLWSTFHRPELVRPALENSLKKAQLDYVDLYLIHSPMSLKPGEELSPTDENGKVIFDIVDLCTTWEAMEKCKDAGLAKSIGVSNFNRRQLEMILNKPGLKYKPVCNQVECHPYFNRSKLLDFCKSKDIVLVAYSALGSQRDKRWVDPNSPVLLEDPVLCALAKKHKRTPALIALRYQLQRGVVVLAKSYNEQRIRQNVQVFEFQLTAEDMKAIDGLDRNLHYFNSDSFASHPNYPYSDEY

[3] = target: T1, Aldo-keto reductase family 1 member C3 (Homo sapiens); assay: Inhibition of AKR1C3 in human 22Rv1 cells assessed as potentiation of abiraterone-induced of ROS generation at 10 uM by DCFH-DA dye based flow cytometric analysis; assay type: cell-based; conditions: CWR22R
Outline: (§1)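 22Rv1 cells exposed 3 h to 10 μM inhibitor and/or abiraterone, or 50 μM enzalutamide; intracellular ROS by flow cytometry as DCF-positive cells, percent of vehicle control.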

[4] = target: T1, Aldo-keto reductase family 1 member C3 (Homo sapiens); assay: Inhibition of AKR1C3 in human 22Rv1 cells assessed as potentiation of enzalutamide-induced apoptosis by measuring reduction in BCl2 level at 10 uM pre-incubated for 2 hrs before addition of pregnenolone for 24 hrs by Western blot analysis; assay type: cell-based; conditions: CWR22R
Outline: (§2)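 Apoptotic markers in 22Rv1: 2 h pretreatment with or without 10 μM inhibitor and/or 50 μM enzalutamide, then 24 h 20 nM pregnenolone; Bax/Bcl-2 ratio as percent of control; cleaved caspase-3 also by immunofluorescence with DAPI.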

[5] = system: CWR22R; assay: Induction of apoptosis in human 22Rv1 cells assessed as increase in cleaved caspase-3 level at 10 uM pre-incubated for 2 hrs before addition of pregnenolone for 24 hrs by Western blot analysis; assay type: functional, cell-based; outline: as §2
[6] = target: T1, Aldo-keto reductase family 1 member C3 (Homo sapiens); assay: Inhibition of AKR1C3 in human 22Rv1 cells assessed as potentiation of enzalutamide-induced apoptosis by measuring increase in cleaved PARP level at 10 uM pre-incubated for 2 hrs before addition of pregnenolone for 24 hrs by Western blot analysis; assay type: cell-based; conditions: CWR22R; outline: as §2
[7] = target: T1, Aldo-keto reductase family 1 member C3 (Homo sapiens); assay: Inhibition of AKR1C3 in human 22Rv1 cells assessed as as reduction in AR nuclear translocation at 10 to 20 uM pre-incubated for 2 hrs in absence of finasteride by Western blot analysis; assay type: cell-based; conditions: CWR22R
[8] = target: T1, Aldo-keto reductase family 1 member C3 (Homo sapiens); assay: Inhibition of AKR1C3 in human 22Rv1 cells assessed as as reduction in AR mRNA expression at 10 to 20 uM pre-incubated for 2 hrs before pregnenolone stimulation for 24 hrs by RT-qPCR analysis; assay type: cell-based; conditions: CWR22R
Outline: (§3)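 22Rv1 cells pretreated 2 h with test agents, then stimulated 24 h with 20 nM pregnenolone; AR, TMPRSS2 and PSA mRNA measured by RT-qPCR, given as ratio to pregnenolone-free control.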

[9] = target: T1, Aldo-keto reductase family 1 member C3 (Homo sapiens); assay: Inhibition of AKR1C3 in human 22Rv1 cells assessed as as reduction in PSA mRNA expression at 10 to 20 uM pre-incubated for 2 hrs before pregnenolone stimulation for 24 hrs by RT-qPCR analysis; assay type: cell-based; conditions: CWR22R; outline: as §3
[10] = target: T1, Aldo-keto reductase family 1 member C3 (Homo sapiens); assay: Inhibition of AKR1C3 in human 22Rv1 cells assessed as potentiation of abiraterone-induced apoptosis by measuring increase in cleaved caspase-3 level at 10 uM pre-incubated for 2 hrs before addition of pregnenolone for 24 hrs by Western blot analysis; assay type: cell-based; conditions: CWR22R
[11] = target: T1, Aldo-keto reductase family 1 member C3 (Homo sapiens); assay: Inhibition of AKR1C3 in human 22Rv1 cells assessed as potentiation of enzalutamide-induced apoptosis by measuring increase in DNA fragmentation at 10 uM pre-incubated for 2 hrs before addition of pregnenolone for 24 hrs by ethidium bromide staining based DNA agarose gel electrophores method; assay type: cell-based; conditions: CWR22R
[12] = target: T1, Aldo-keto reductase family 1 member C3 (Homo sapiens); assay: Inhibition of AKR1C3 in human 22Rv1 cells assessed as potentiation of enzalutamide-induced apoptosis by measuring increase in cleaved caspase-3 level at 10 uM pre-incubated for 2 hrs before addition of pregnenolone for 24 hrs by Western blot analysis; assay type: cell-based; conditions: CWR22R; outline: as §2
[13] = target: T1, Aldo-keto reductase family 1 member C3 (Homo sapiens); assay: Inhibition of AKR1C3 in human 22Rv1 cells assessed as potentiation of enzalutamide-induced of ROS generation at 10 uM by DCFH-DA dye based flow cytometric analysis; assay type: cell-based; conditions: CWR22R; outline: as §1
[14] = target: T1, Aldo-keto reductase family 1 member C3 (Homo sapiens); assay: Inhibition of AKR1C3 in human 22Rv1 cells assessed as induction of ROS generation at 10 uM by DCFH-DA dye based flow cytometric analysis; assay type: cell-based; conditions: CWR22R; outline: as §1
[15] = target: T1, Aldo-keto reductase family 1 member C3 (Homo sapiens); assay: Inhibition of AKR1C3 in human 22Rv1 cells assessed as potentiation of abiraterone-induced apoptosis by measuring increase in DNA fragmentation at 10 uM pre-incubated for 2 hrs before addition of pregnenolone for 24 hrs by ethidium bromide staining based DNA agarose gel electrophores method; assay type: cell-based; conditions: CWR22R
[16] = target: T1, Aldo-keto reductase family 1 member C3 (Homo sapiens); assay: Inhibition of AKR1C3 in human 22Rv1 cells assessed as potentiation of abiraterone-induced apoptosis by measuring increase in cleaved PARP level at 10 uM pre-incubated for 2 hrs before addition of pregnenolone for 24 hrs by Western blot analysis; assay type: cell-based; conditions: CWR22R
[17] = system: CWR22R; assay: Effect on AKR1C3 gene expression in human 22Rv1 cells at 10 uM incubated for 24 hrs by semiquantitative RT-PCR analysis; assay type: functional, cell-based
[18] = system: CWR22R; assay: Induction of apoptosis in human 22Rv1 cells assessed as increase in DNA fragmentation at 10 uM pre-incubated for 2 hrs before addition of pregnenolone for 24 hrs by ethidium bromide staining based DNA agarose gel electrophores method; assay type: functional, cell-based
[19] = target: T1, Aldo-keto reductase family 1 member C3 (Homo sapiens); assay: Inhibition of AKR1C3 in human 22Rv1 cells assessed as as reduction in TMPRSS2 mRNA expression at 10 to 20 uM pre-incubated for 2 hrs before pregnenolone stimulation for 24 hrs by RT-qPCR analysis; assay type: cell-based; conditions: CWR22R; outline: as §3
[20] = target: T1, Aldo-keto reductase family 1 member C3 (Homo sapiens); assay: Inhibition of AKR1C3 in human 22Rv1 cells assessed as as reduction in AR nuclear translocation at 10 pre-incubated for 2 hrs before 4AD addition for 24 hrs by Western blot analysis; assay type: cell-based; conditions: CWR22R
Outline: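 22Rv1 cells pretreated 2 h with or without 10 μM inhibitor, then exposed 24 h to 10 nM 4AD; nuclear AR measured by Western blot of cell extracts, normalized to Lamin A+C, as percent of control.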

[21] = system: PC-3; assay: Inhibition of cell proliferation of human PC3 cells at 10 to 20 uM incubated for 72 hrs by alamar blue assay; assay type: functional, cell-based
Outline: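 PC3 cells (AKR1C3-positive, AR-negative) grown 72 h with or without inhibitor; growth curves of viable cell number compared with inhibitor-free cells.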

[22] = system: CWR22R; assay: Inhibition of pregnenolone-induced cell cell cycle changes in human 22Rv1 cells assessed as increase in G0/GG1 phase accumulation at 10 uM pre-incubated for 2 hrs before pregnenolone stimulation for 24 hrs by propidium iodide staining based flow cytometry; assay type: functional
Outline: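 Cell cycle in 22Rv1: 2 h pretreatment with or without 10 μM inhibitor, then 24 h with 20 nM pregnenolone; G0/G1, S and G2/M fractions determined by flow cytometry.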

| Structure (SMILES) | inhibition [1] | inhibition [2] | inhibition [3] | inhibition [4] | Activity [5] | inhibition [6] | inhibition [7] | inhibition [8] | inhibition [9] | inhibition [10] | inhibition [11] | inhibition [12] | inhibition [13] | inhibition [14] | inhibition [15] | inhibition [16] | Activity [17] | Activity [18] | inhibition [19] | inhibition [20] | also measured |
| --- | --- | --- | --- | --- | --- | --- | --- | --- | --- | --- | --- | --- | --- | --- | --- | --- | --- | --- | --- | --- | --- |
| Cc1ccc(NC(=O)c2cc3cccc(O)c3oc2=N)cc1 | Active | Active | Active | Active | Active | Active | Active | Active | Active | Active | Active | Active | Active | Active | Active | Active | inactive | Active | Active | Active | inhibition [21]: Active; inhibition [22]: Active |
| N=c1oc2c(O)cccc2cc1C(=O)Nc1ccc(F)cc1 | Active | Active | Active | Active | Active | Active | Active | Active | Active | Active | Active | Active | Active | Active | Active | Active | inactive | Active | Active | Active | inhibition [21]: Active; inhibition [22]: Active |
